Results taken from ChEMBL document CHEMBL3272019, “Synthesis and some properties and antitumor effects of the actinomycin lactam analog, (di(1-L-alpha, beta-diaminopropionic))actinomycin D1” (1976).
Converted amounts (≈) assume the structure as drawn. The source made the active and inactive calls. The rule behind the calls is not given here.

How the values were obtained:
[1] = system: B16; assay: Antitumor activity against mouse B16 cells allografted in BDF1 mouse assessed as increase in life span at 0.075 mg/kg/injection, ip administered intermittently on days 1, 5 and 9 measured on day 60; format: functional; conditions: 1440 h, route intraperitoneal
Summary of the method: (§1)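 B16 melanoma in mice, standard screening method. Schedules were daily on days 1–9, on days 1, 5 and 9, or a single day-1 injection, each over a four- to fivefold dose range. Survival time (range of individual deaths) was recorded, percent increase in life-span computed against untreated controls, and survivors tallied.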

[2] = system: Sarcina; assay: Antibacterial activity against Sarcina subflava assessed as growth inhibition; format: functional
[3] = system: L1210; assay: Antitumor activity against mouse L1210 cells allografted in BDF1 mouse assessed as increase in lifespan at 0.15 mg/kg/injection, ip administered intermittently on days 1, 5 and 9; format: functional; conditions: route intraperitoneal
[4] = system: Bacillus subtilis; assay: Antibacterial activity against Bacillus subtilis Marburg assessed as growth inhibition; format: functional
[5] = system: L1210; assay: Antitumor activity against mouse L1210 cells allografted in BDF1 mouse assessed as mean survival time at 0.2 mg/kg/injection, ip administered as single dose (reference value: 9.6 days); format: functional; conditions: route intraperitoneal
[6] = system: P388; assay: Antitumor activity against mouse P388 cells allografted in BDF1 mouse assessed as mean survival time at 0.2 mg/kg/injection, ip administered as single dose (reference value: 10.5 days); format: functional; conditions: route intraperitoneal
Summary of the method: (§2)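 P388 leukaemia: 10⁶ cells implanted ip on day 0 into groups of eight male BDF mice. Dosing was ip daily on days 1–9, on days 1, 5 and 9, or as a single day-1 dose, over four- to fivefold dose ranges. Median survival time (range of deaths) and percent increase in life-span were recorded, with survivors/total counted at day 60.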

[7] = system: L1210; assay: Antitumor activity against mouse L1210 cells allografted in BDF1 mouse assessed as mean survival time at 0.0125 mg/kg/injection, ip administered daily for 9 days (reference value: 9.6 days); format: functional; conditions: route intraperitoneal
[8] = system: L1210; assay: Antitumor activity against mouse L1210 cells allografted in BDF1 mouse assessed as mean survival time at 0.15 mg/kg/injection, ip administered intermittently on days 1, 5 and 9 (reference value: 9.6 days); format: functional; conditions: route intraperitoneal
[9] = system: B16; assay: Antitumor activity against mouse B16 cells allografted in BDF1 mouse assessed as mean survival time at 0.075 mg/kg/injection, ip administered intermittently on days 1, 5 and 9 (reference value: 28 days); format: functional; conditions: route intraperitoneal; summary of the method: as §1
[10] = system: P388; assay: Antitumor activity against mouse P388 cells allografted in BDF1 mouse assessed as increase in life span at 0.15 mg/kg/injection, ip administered intermittently on days 1, 5 and 9 measured on day 60; format: functional; conditions: 1440 h, route intraperitoneal; summary of the method: as §2
[11] = system: P388; assay: Antitumor activity against mouse P388 cells allografted in BDF1 mouse assessed as increase in life span at 0.2 mg/kg/injection, ip administered as single dose measured on day 60; format: functional; conditions: 1440 h, route intraperitoneal; summary of the method: as §2
[12] = system: B16; assay: Antitumor activity against mouse B16 cells allografted in BDF1 mouse assessed as mean survival time at 0.05 mg/kg/injection, ip administered as single dose (reference value: 28 days); format: functional; conditions: route intraperitoneal; summary of the method: as §1
[13] = system: B16; assay: Antitumor activity against mouse B16 cells allografted in BDF1 mouse assessed as increase in life span at 0.05 mg/kg/injection, ip administered daily for 9 days measured on day 60; format: functional; conditions: route intraperitoneal; summary of the method: as §1
[14] = system: L1210; assay: Antitumor activity against mouse L1210 cells allografted in BDF1 mouse assessed as increase in life span at 0.0125 mg/kg/injection, ip administered daily for 9 days; format: functional; conditions: 216 h, route intraperitoneal
[15] = system: L1210; assay: Antitumor activity against mouse L1210 cells allografted in BDF1 mouse assessed as increase in life span at 0.2 mg/kg/injection, ip administered as single dose; format: functional; conditions: route intraperitoneal
[16] = system: Calf thymus DNA; assay: Binding affinity to calf thymus DNA at 25 uM by visible and near-UV CD spectrophotometry; format: nucleic-acid assay; conditions: Bos taurus
Summary of the method: (§3)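 CD spectra, visible and near-UV, of 25.0 µM drug alone and with DNA (calf thymus or PM2, 0.52 mM as nucleotide phosphorus) in 0.01 M sodium phosphate, pH 7.0. Recorded at about 23° in tandem 1-cm cylindrical quartz cells. Drug concentration was set spectrophotometrically at 440 nm.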

[17] = system: Calf thymus DNA; assay: Binding affinity to calf thymus DNA at 37.1 uM by visible and near-UV CD spectrophotometry; format: nucleic-acid assay; conditions: Bos taurus
Summary of the method: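 Visible/near-UV CD of 37.1 µM drug, free and with calf thymus DNA at 0.53 mM nucleotide phosphorus, in 0.01 M sodium phosphate pH 7.0 at about 23°. Tandem 1-cm quartz cells were used. Concentration was fixed from absorbance at 440 nm (ε 23585 M⁻¹ cm⁻¹).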

[18] = system: B16; assay: Antitumor activity against mouse B16 cells allografted in BDF1 mouse assessed as increase in life span at 0.05 mg/kg/injection, ip administered as single dose measured on day 60; format: functional; conditions: 1440 h, route intraperitoneal; summary of the method: as §1
[19] = system: P388; assay: Antitumor activity against mouse P388 cells allografted in BDF1 mouse assessed as mean survival time at 0.15 mg/kg/injection, ip administered intermittently on days 1, 5 and 9 (reference value: 10.5 days); format: functional; conditions: route intraperitoneal; summary of the method: as §2
[20] = system: Staphylococcus aureus; assay: Antibacterial activity against Penicillin-resistant Staphylococcus aureus assessed as growth inhibition; format: functional
[21] = system: P388; assay: Antitumor activity against mouse P388 cells allografted in BDF1 mouse assessed as mean survival time at 0.1 mg/kg/injection, ip administered daily for 9 days (reference value: 10.5 days); format: functional; conditions: route intraperitoneal; summary of the method: as §2
[22] = system: Pseudoalteromonas phage PM2; assay: Binding affinity to bacteriophage PM2 DNA at 25 uM by visible and near-UV CD spectrophotometry; summary of the method: as §3
[23] = system: P388; assay: Antitumor activity against mouse P388 cells allografted in BDF1 mouse assessed as increase in life span at 0.1 mg/kg/injection, ip administered daily for 9 days measured on day 60; format: functional; conditions: route intraperitoneal; summary of the method: as §2
[24] = system: B16; assay: Antitumor activity against mouse B16 cells allografted in BDF1 mouse assessed as mean survival time at 0.05 mg/kg/injection, ip administered daily for 9 days (reference value: 28 days); format: functional; conditions: route intraperitoneal; summary of the method: as §1

Cc1c2oc3c(C)ccc(C(=O)N[C@H]4CNC(=O)[C@H](C(C)C)N(C)C(=O)CN(C)C(=O)[C@@H]5CCCN5C(=O)[C@@H](C(C)C)NC4=O)c3nc-2c(C(=O)N[C@H]2CNC(=O)[C@H](C(C)C)N(C)C(=O)CN(C)C(=O)[C@@H]3CCCN3C(=O)[C@@H](C(C)C)NC2=O)c(N)c1=O
ILS at 0.075 mg/kg [1]: 14%
MIC [2]: 0.35 mg/L (≈ 0.286 µM)
ILS at 0.15 mg/kg [3]: 14%
MIC [4]: 0.9 mg/L (≈ 0.734 µM)
IC50 ([4]; read-out: ID50 (the source's name)): 0.4 mg/L (≈ 0.326 µM)
MST [5]: 11.8 days
MST [6]: 14 days
MST [7]: 11.2 days
MST [8]: 11 days
MST [9]: 32 days
ILS at 0.15 mg/kg [10]: 33%
ILS at 0.2 mg/kg [11]: 33%
MST [12]: 29 days
ILS at 0.05 mg/kg [13]: 7%
ILS at 0.0125 mg/kg [14]: 17%
ILS at 0.2 mg/kg [15]: 22%
Activity [16]: Active
Activity [17]: Active
ILS at 0.05 mg/kg [18]: 4%
MST [19]: 14 days
MIC [20]: 0.35 mg/L (≈ 0.286 µM)
MST [21]: 14.5 days
Activity [22]: Active
ILS at 0.1 mg/kg [23]: 38%
MST [24]: 30 days
